# Source: PubChem (several laboratories)
# Compounds with a hit are over-represented: about 3% of the library has one in this group of screens.
# Myeloid diff 2 = myeloid differentiation induction | ER-HoxA9 myeloid progenitors, lysozyme-GFP differentiation, flow cytometry | calls only at 10 µM | hit rate 1% among 360,000;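 active = normalized GFP-positive differentiation at or above the plate's own cutoff, the solvent-only control mean plus 3 SD; inconclusive = no clear call, values can overlap the other calls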;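 note: cells exposed to compound for four days before flow analysis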
# Pemphigus Ab inh = blocks pemphigus antibody binding to human desmoglein-3; DSG3-coupled beads, scFv-anti-DSG3-GFP binding, flow cytometry; stronger effect = lower value; binding (percent of control), % at 10 µM; hit rate 0.48% among 310,000;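 active = binding more than 3 SD below its plate's average and above zero; inconclusive = below that plate limit but binding exactly zero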
# SENP1 FRET inh = inhibitors of human SENP1 SUMO protease catalytic domain | recombinant SENP1 catalytic domain, CyPet-SUMO1-YPet FRET cleavage | inhibition, % at 10 µM | hit rate 0.21% among 360,000;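 active = inhibition at least 30% at 10 µM, raw YFP signal under a set limit, fluorescence ratio 0.5 to 1.5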;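 note: 0% = enzyme with DMSO and 100% = no enzyme wells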
# Target sequence (Q9P0U3 419-644 limits assumed): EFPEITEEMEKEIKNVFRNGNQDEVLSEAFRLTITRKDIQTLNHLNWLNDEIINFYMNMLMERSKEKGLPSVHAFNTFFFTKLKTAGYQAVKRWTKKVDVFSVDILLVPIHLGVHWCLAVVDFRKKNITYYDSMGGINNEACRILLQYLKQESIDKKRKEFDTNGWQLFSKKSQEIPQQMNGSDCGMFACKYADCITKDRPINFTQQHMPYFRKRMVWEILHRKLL
#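 Material: hSENP1 catalytic domain, recombinant; medium: Tris pH 8 with BME, BSA, NP40 and catalase; compound: single concentration of 10 µM compound, 0.5% DMSO final; technique: FRET read of cyan and yellow fluorescence; timing: 50 min enzyme reaction, room temperature, light-protected; reagent: SFCypet-SUMO1-SFYpet substrate at 25 nM; control set: no-enzyme low, enzyme-DMSO high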
# HNF4A DNA FP = change in binding of human HNF4 alpha to DNA; HNF4a-FITC DNA binding, fluorescence polarization, 1 h; hit rate 0.3% among 360,000; P41235; activity change, % at 10 µM; in the data active = activity change above about 30%, passing the limit was not always enough
# Exocytosis inh = blocks lytic granule exocytosis; TALL-104 LAMP-1 surface exposure, flow cytometry; cells stimulated with thapsigargin and PMA; inhibition, % at 10 µM; hit rate 0.66% among 360,000; AID 651702;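 active = inhibition above about 55%, limit read from the data; inconclusive = no clear call, values can overlap the other calls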
# H9c2 protect = myocardial damage modulation in H9c2 cells; hit rate 0.63% among 360,000; H9c2 cardiomyocytes, H2O2 injury protection, ATPLite, 2 h; AID 588492; protection from H2O2 cell death, % at 20 µM;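 active = compounds giving at least 50% protection of heart cells from peroxide-induced death in the single-dose screen, raw or plate-pattern-corrected value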;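 note: 0% = DMSO wells with peroxide and 100% = DMSO wells without peroxide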
# Myeloid diff CP1 = compounds promoting myeloid differentiation. shares compounds with Myeloid diff 2. ER-HoxA9 myeloid progenitors, GFP/Mac1 double-positive flow. calls only. hit rate 2% among 2,300;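 active = share of green or green-and-red cells above 9 and 9% in run 1 or 4 and 3% in run 2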
# GFP autofluor = flagged as fluorescent in myeloid differentiation counter-screen | shares compounds with Myeloid diff 2 | ER-HoxA9 myeloid progenitors, no estrogen, GFP autofluorescence flow cytometry; vehicle wells 0%, positive control 100% | fluorescence response, % (no concentration beside the values) | hit rate 7.4% among 2,300 | AID 651707;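 active = over 5% cells positive for green fluorescent reporter, or over 2% positive for both it and APC stain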;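 note: range taken on the double positive population between DMSO and positive control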
# * = called active by the depositor; i = inactive; ? = inconclusive; . = no result given; + = active, no number.
SMILES,Myeloid diff 2,Pemphigus Ab inh,SENP1 FRET inh,HNF4A DNA FP,Exocytosis inh,H9c2 protect,Myeloid diff CP1,GFP autofluor
CS(=O)(=O)N1c2ccccc2[C@]2(Br)C[C@H]3C(=O)N[C@@H](Cc4ccccc4)C(=O)N3[C@H]12,i,95,1,-1,-8,6,.,.
COc1ccc(N(CC(=O)Nc2ccc(S(=O)(=O)N3CCOCC3)cc2)S(=O)(=O)c2ccc(F)cc2)cc1,i,103,-1,-1,-2,18,.,.
O=C(Cc1ccc(Br)cc1)N(Cc1ccccc1)c1ccccn1,i,101,-1,2,8,2,.,.
COc1cccc(N2CCN(S(=O)(=O)c3ccc4ccccc4c3)CC2)c1,i,107,-1,3,-1,-12,i,0
CC1(C)O[C@H]2CC(=O)OC[C@@]23C1CC(=O)[C@]1(C)C3CC[C@@]2(C)[C@H](c3ccoc3)OC(=O)[C@H]3O[C@]321 (some centres undefined),+,102,0,-1,-4,0,i,0
CCN(CC)c1nc(-c2ccccc2)nc2ccccc12,i,89,2,-2,-6,-6,.,.
Cc1ccc[n+](CC(=O)Nc2nc3ccccc3s2)c1,i,93,1,-3,-6,-7,.,.
Clc1ccc(CSc2nncn2-c2ccccn2)cc1,i,102,2,0,-1,4,.,.
CCCCCn1nc(C(=O)OCc2nnc(-c3ccccc3)o2)c2ccccc2c1=O,i,102,1,-2,-2,-3,.,.
CCc1cc(C(=O)c2ccccc2OC)c(N)s1,i,107,-18,5,8,5,i,0
CCOC(=O)Cn1c2ccc(OC)cc2c2nc3ccccc3nc21,i,.,62,-25,5,-6,.,.
COc1ccc(-n2c(=S)[nH]c3cc(C(=O)Nc4ccc(C)c(F)c4)ccc3c2=O)c(OC)c1,+,.,-2,4,6,-2,i,0
CCn1c(-c2ccc(F)cc2)n[nH]c1=S,i,.,2,2,-2,7,i,0
CCCc1[nH]n(-c2ccc(F)cc2)c(=O)c1C=Nc1cccc(F)c1,i,94,-1,1,-2,7,i,2
CCSc1nc2sc3c(c2c(=O)n1-c1ccccc1)CCN(C(C)C)C3,+,89,-26,17,1,-3,i,5
Cc1ccc(CSCC(=O)N2CCN(c3ccc(F)cc3)CC2)cc1,i,107,0,-2,-2,-4,i,1
O=C(Nc1ccccc1C(=O)O)c1ccc(CN2C(=O)c3ccccc3C2=O)cc1,i,100,1,-1,4,15,.,.
Cc1ccc(S(=O)(=O)/N=C2/NC(=O)/C(=C/c3cc([N+](=O)[O-])ccc3O)S2)cc1,i,111,27,25,-18,-3,.,.
Cc1ccc(S(=O)(=O)Nc2ccc(S(=O)(=O)Nc3ncccn3)cc2)cc1,i,110,1,0,0,7,i,0
CCNc1ccc(S(=O)(=O)N(C)C)cc1NCC(=O)Nc1ccc(F)c(Cl)c1,i,110,-28,3,16,-25,i,0
Cc1ccc(Nc2c(-c3ccccn3)nc3cc(C)ccn23)cc1,i,94,0,6,3,-4,i,0
CCOC(=O)c1c(C)oc2ccc(NS(=O)(=O)c3cccs3)cc12,.,124,0,1,2,-2,i,0
O=C(NCCCCc1ccccc1)C12CN(Cc3ccccc3)CC1C(c1ccc([N+](=O)[O-])cc1)=NO2 (centres undefined),+,115,2,-4,12,0,i,0
COc1ccc(N=Cc2c(OC)ccc3ccccc23)cc1,i,106,-1,0,3,10,.,.
CCOC(=O)C1CCN(C(=O)CCc2nnc3ccc(NCc4ccco4)nn23)CC1,+,105,-3,3,-12,2,i,1
SMILES,Myeloid diff 2,Pemphigus Ab inh,SENP1 FRET inh,HNF4A DNA FP,Exocytosis inh,H9c2 protect,Myeloid diff CP1,GFP autofluor
CCCOc1ccc([C@@H]2C3CN(C(=O)OCC)CC=C3C(C#N)=C(N)C2(C#N)C#N)cc1OC (some centres undefined),+,104,-35,4,5,12,i,0
Cc1cc(-c2cc(-c3ccc(Cl)cc3)nc(N)c2C#N)co1,+,98,-19,9,-1,-6,i,0
CSc1ccccc1N=CC1=C(O)CC(C)(C)CC1=O,i,99,0,4,-1,1,.,.
CC(C)C[C@H]1CN(CCCC[C@H]2CNC(=O)C(=O)N2CCC2CCCCC2)C(=O)C(=O)N1CCC1CCCCC1,i,.,0,-3,0,.,.,.
Cc1ccc(Cl)cc1N1CCN(C(=O)C2CCC(=O)N(C3CCCCCC3)C2)CC1 (centres undefined),+,?,0,-1,13,-20,i,1
CCc1ccc(N2C(=O)C(Cl)=C(Nc3ccc(C(=O)N4CCCC4)cc3)C2=O)cc1,i,99,22,0,-6,13,.,.
CC(C)CC(=O)Nc1ccc2oc(-c3cccnc3)nc2c1,i,97,1,-6,-4,-5,.,.
CC(C)=C(NC(=O)c1ccccc1)C(=O)Nc1cccc(C)c1,i,101,1,0,1,0,.,.
CCOC(=O)c1cc(-c2csc(-c3cccc(Cl)c3)n2)on1,i,.,1,0,6,-5,.,.
CCCCCC(=O)N1C[C@@H](n2cc(COC(=O)c3ccccc3)nn2)[C@H](O)C[C@@H]1c1ccc(OC)cc1,i,108,1,1,4,-2,.,.
COc1cccc(-c2nn(-c3ccc(C)cc3)cc2C(=O)N2CCN(C3CCS(=O)(=O)C3)CC2)c1 (centres undefined),i,111,-2,-6,-1,4,.,.
Cc1ccc(Cc2c[nH]c(=S)s2)cc1,+,107,0,-1,1,3,i,0
Cc1occc1C(=O)N/N=C/C(Br)=C/c1ccccc1,+,103,2,1,-2,-21,i,0
Cc1sc2ncn(CC(=O)NCc3ccccn3)c(=O)c2c1S(=O)(=O)N1CCOCC1,i,.,2,5,2,2,i,0
Cc1ccc(/C=N\NC(=O)CNC(=O)C23CC4CC(CC(C4)C2)C3)o1,i,98,0,-3,-3,4,.,.
C[C@]12c3[nH]c4ccc(Cl)cc4c3CCN1C(=O)[C@@H](CC(=O)NCCC1=CCCCC1)C[C@@H]2C(=O)N1CCOCC1,i,99,-1,-1,-4,2,.,.
Cc1ccccc1OCC(O)Cn1c2ccccc2c2ccccc21 (centres undefined),i,100,1,2,-1,-20,.,.
CCSc1nc2ccc(N3C(=O)C4C5C=CC(C5)C4C3=O)cc2s1 (centres undefined),i,103,-1,-2,5,-1,.,.
COCCn1c(Cc2ccccc2)nnc1SCC(=O)NC1CC1,i,107,-1,-8,-1,-5,.,.
